The values that follow come from ChEMBL document CHEMBL1137906, “Microwave assisted synthesis of 2-(4-substituted piperazin-1-yl)-1,8-naphthyridine-3-carbonitrile as a new class of serotonin 5-HT3 receptor antagonists” (Bioorg Med Chem Lett, 2004).

SMILES strings stand for the structures.

The nature of this assay: Antagonism of 2-methyl-5-HT effect on 5-hydroxytryptamine 3 receptor in isolated guinea pig ileum. It counts as functional, tissue-based. Conditions: Cavia porcellus, read-out: pA2 (converted). An outline of the steps:
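Longitudinal muscle-myenteric plexus strip from guinea pig ileum, prepared by a literature method. Equilibrated 30 min at 500 mg resting tension in Tyrode solution, ca. 37°C, constant aeration. Agonist 2-methyl-5-HT added noncumulatively at 15 min intervals; antagonism of its contractile response measured. Values are means of three separate experiments.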

As to `C=CCN1CCN(c2nc3ncccc3cc2C#N)CC1`, the Kb was 0.00631 µM.
The figure for `CN1CCN(c2nc3ncccc3cc2C#N)CC1` is 0.0398 µM; for `CCN1CCN(c2nc3ncccc3cc2C#N)CC1` it is 0.0794 µM; for `N#Cc1cc2cccnc2nc1N1CCN(c2ccc([N+](=O)[O-])cc2)CC1` it is 158 µM.
As to `N#Cc1cc2cccnc2nc1N1CCN(c2ccccc2)CC1`, the Kb was 2 µM.
The figure for `N#Cc1cc2cccnc2nc1N1CCNCC1` is 0.316 µM; for `COc1ccc(N2CCN(c3nc4ncccc4cc3C#N)CC2)cc1` it is 12.6 µM; for `N#Cc1cc2cccnc2nc1N1CCN(Cc2ccccc2)CC1` it is 7.94 µM.
In the case of `COc1ccccc1N1CCN(c2nc3ncccc3cc2C#N)CC1` it was 3.98 µM.
The figure for `Cc1nccn1CC1CCc2c(c3ccccc3n2C)C1=O` (configuration not stated) [ONDANSETRON] is 0.126 µM; for `N#Cc1cc2cccnc2nc1N1CCN(c2ccccn2)CC1` it is 126 µM.
As to `COc1cccc(N2CCN(c3nc4ncccc4cc3C#N)CC2)c1`, the Kb is 1 µM.
